From ChEMBL document CHEMBL4011643, “Triaryl Benzimidazoles as a New Class of Antibacterial Agents against Resistant Pathogenic Microorganisms” (J Med Chem, 2017)
≈ marks a conversion by molar mass, not a printed value.

How the values were obtained:
[1] = tested on: Enterococcus faecalis; assay: Antibacterial activity against vancomycin-resistant Enterococcus faecalis NCTC 12201 after 20 hrs by broth microdilution method; assay type: functional; conditions: NCTC 12201, 20 h
How it was run: (§1)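 Broth microdilution in Tryptic Soy Broth; growth read as OD600 after 20 h. MIC taken as the lowest drug concentration giving OD600 below 0.1. Run in triplicate.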

[2] = tested on: Staphylococcus aureus; assay: Antibacterial activity against methicillin-resistant Staphylococcus aureus EMRSA-15 after 20 hrs by broth microdilution method; assay type: functional; conditions: EMRSA-15, 20 h; how it was run: as §1
[3] = tested on: Enterococcus faecium; assay: Antibacterial activity against vancomycin-resistant Enterococcus faecium NCTC 12204 after 20 hrs by broth microdilution method; assay type: functional; conditions: NCTC 12204, 20 h; how it was run: as §1
[4] = tested on: Enterococcus faecalis; assay: Antibacterial activity against vancomycin-sensitive Enterococcus faecalis NCTC 775 after 20 hrs by broth microdilution method; assay type: functional; conditions: NCTC 775, 20 h
How it was run: (§2)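 Broth microdilution in Tryptic Soy Broth, done in triplicate. Growth was read as OD600 after 20 h. MIC is the lowest drug concentration giving OD600 below 0.1.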

[5] = tested on: Staphylococcus aureus; assay: Antibacterial activity against methicillin-resistant Staphylococcus aureus MRSA252 after 20 hrs by broth microdilution method; assay type: functional; conditions: MRSA252, 20 h; how it was run: as §1
[6] = Cytotoxicity against human HeLa cells assessed as cell viability at 25 uM after 24 hrs by MTT assay; assay type: cell-based; conditions: read-out: Activity
How it was run: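 HeLa cells, 10000 per well, were grown at 37 °C in 5% CO2 and allowed to settle for 24 h. Compound was then added in triplicate for 24 h of continuous exposure. Viability was read by MTT colorimetry, with absorbance at 570 nm.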

[7] = tested on: Staphylococcus aureus; assay: Antibacterial activity against methicillin-sensitive Staphylococcus aureus ATCC 9144 after 20 hrs by broth microdilution method; assay type: functional; conditions: ATCC 9144, 20 h; how it was run: as §2
[8] = Stabilization of FAM/TAMRA-labeled AT-rich DNA duplex (unknown origin) assessed as change in melting temperature at 1 uM by FRET-based assay
How it was run: (§3)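 FRET melting of a FAM/TAMRA-labelled AT-rich oligonucleotide, 400 nM working solution in 50 mM potassium, 50 mM cacodylate, pH 7.4. DNA was annealed at 85 °C for 6 min, then held at 25 °C for 5 h, and mixed 1:1 with sample. Fluorescence was read every 0.5 °C from 30 to 100 °C, with a 30 s hold per step. ΔTm is measured against the blank, in triplicate.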

[9] = Stabilization of FAM/TAMRA-labeled AT-rich DNA duplex (unknown origin) assessed as change in melting temperature at 5 uM by FRET-based assay; how it was run: as §3

Row | SMILES | MIC [1] | MIC [2] | further results
1 | Cc1nc2ccc(C(=O)Nc3cccc(-c4ccc(-n5c(C)nc6cc(C(=O)NCCCN7CCOCC7)ccc65)nc4)c3)cc2[nH]1 | > 128 µg/mL | > 128 µg/mL | –
2 | Cc1nc2cc(C(=O)NCCCN(C)C)ccc2n1-c1ccc(Br)cn1 | > 128 µg/mL | > 128 µg/mL | –
3 | CN[C@H](CC(C)C)C(=O)N[C@H]1C(=O)N[C@@H](CC(N)=O)C(=O)N[C@H]2C(=O)N[C@H]3C(=O)N[C@H](C(=O)N[C@H](C(=O)O)c4cc(O)cc(O)c4-c4cc3ccc4O)[C@H](O)c3ccc(c(Cl)c3)Oc3cc2cc(c3O[C@@H]2O[C@H](CO)[C@@H](O)[C@H](O)[C@H]2O[C@H]2C[C@](C)(N)[C@H](O)[C@H](C)O2)Oc2ccc(cc2Cl)[C@H]1O [VANCOMYCIN] | > 128 µg/mL | – | MIC [3]: > 128 µg/mL; MIC [4]: 1 µg/mL (≈ 0.69 µM)
4 | COC(=O)c1ccc2c(c1)nc(C)n2-c1ccc(-c2cccc(NC(=O)c3ccc4nc(C)[nH]c4c3)c2)cn1 | > 32 µg/mL | > 32 µg/mL | –
5 | Cc1nc2cc(C(=O)NCCCN(C)C)ccc2n1-c1ccc(-c2cccc(N)c2)cn1 | > 128 µg/mL | > 128 µg/mL | –
6 | Cc1nc2cc(C(=O)NCCCN(C)C)ccc2n1-c1ccc(-c2cccc(NC(=O)c3ccccc3)c2)cn1 | > 128 µg/mL | > 128 µg/mL | –
7 | Cc1nc2cc(C(=O)NCCCN(C)C)ccc2n1-c1ccc(-c2cccc(NC(=O)c3ccc4nc(CCCN(C)C)[nH]c4c3)c2)cn1 | 32 to 64 µg/mL (≈ 48.6 to 97.3 µM) | > 128 µg/mL | MIC [3]: 64 µg/mL (≈ 97.3 µM); MIC [5]: > 128 µg/mL; viability at 24 h, 25 µM [6]: 39%; MIC [7]: > 128 µg/mL; MIC [4]: > 128 µg/mL
8 | Cn1cc(NC(=O)c2cc(NC(=O)CN=C(N)N)cn2C)cc1C(=O)NCCC(=N)N [NETROPSIN] | – | – | deltaTm [8]: 16.5 °C; deltaTm [9]: 22.2 °C
